# In PubChem BioAssay:
# The source made the active and inactive calls.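 The calls were made as follows: active = primary screen active whose calcium signal fell more than 3 SD beyond the full-serotonin control mean in both duplicate plates; inactive = the rest.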
# Assay: serotonin-gated TRPC4 signal block – cell-based, second counter screen, HEK293 TRPC4/5HT1a, Fluo-4, counter-screen for TRPC4 inhibitor project, confirmation (AID 434978);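 as to outcome: serotonin given first at submaximal then at maximal dose after compound preincubation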
# Conditions: Fluo-4 calcium flux, at 10 µM, serotonin added to trigger calcium flux; stronger effect = higher value
# Summary of the method: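 Times: 110 s each for compound, submaximal and ECmax serotonin; Assay system: TRPC4/5HT1a HEK293 cells; Also added: serotonin, a submaximal addition followed by a maximal (ECmax) addition; Replicates: each compound tested on duplicate plates; Measured by: Fluo-4 calcium fluorescence.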
SMILES,outcome,inhibition
CC(C)C(=O)N1CCN(c2nc(-c3ccccc3)c3c(c2C#N)CCCC3)CC1,inactive,–
CC(=O)n1cc([C@@H]2C=C(C(=O)NCc3ccccc3)O[C@H](OCc3ccc(CO)cc3)C2)c2ccccc21,inactive,–
CCN1CCN(c2nc(N)c([N+](=O)[O-])c(Nc3ccc(C)c(C)c3)n2)CC1,inactive,–
CN1/C(=C\C=[N+](C)c2ccccc2)C(C)(C)c2ccccc21,inactive,–
COc1cc(NC(=O)C(C)Oc2ccccc2)cc(OC)c1 (centres undefined),inactive,–
CCCCc1ccc(NC(=O)CSc2nnc(C)c(=O)n2N)cc1,inactive,–
O=C(COc1ccc(Br)cc1Cl)c1ccc[nH]1,–,43.7% (active)
Clc1cc(/C=N\NC2=NCCN2)cc(Cl)n1,inactive,–
Cc1cc(OCC(=O)N2CCCC2)cc(C)c1Cl,inactive,–
CCOC(=O)CC(NS(=O)(=O)c1ccc(OC)c(C)c1)c1cccc([N+](=O)[O-])c1 (centres undefined),inactive,–
O=C(COc1coc(CN2CCN(c3ccccc3F)CC2)cc1=O)Nc1ccccc1,inactive,–
CN(C)CCCNC(=O)/C=C/c1ccc(OCc2c(F)cccc2Cl)cc1,inactive,–
CC(C)c1cccc(OCCCCN(C)C)c1,inactive,–
CNc1oc(-c2ccccc2Cl)nc1P(=O)(c1ccccc1)c1ccccc1,inactive,–
Cc1ccc(C(=O)C[n+]2cccc3cc(C)ccc32)cc1,inactive,–
CCCN1CCN(C(=S)NCc2ccc(Cl)cc2)CC1,inactive,–
CC(=O)Nc1nc(-c2ccc3c(c2)CCN3C(=O)C2CC2)c(C)s1,inactive,–
COC(=O)c1ccccc1NC(=O)CCC(=O)N1CC(C)Oc2ccc(C)cc21 (centres undefined),–,44% (active)
CN1CCN(S(=O)(=O)c2ccc(Br)c3ccccc23)CC1,inactive,–
CC(C)(C)C(=O)NCCCc1nc2ccccc2n1CCCOc1ccc(Cl)cc1,inactive,–

SMILES,outcome,inhibition
CCN(CC)c1ccc(CNc2nc3ccccc3n2CCN2CCCCC2)cc1,inactive,–
O=[N+]([O-])c1ccc(S(=O)(=O)NCCCc2ccccc2)cc1,inactive,–
CC(=O)c1ccc(OCC(O)CN2CCN(S(=O)(=O)c3c(C)cc(C)cc3C)CC2)cc1 (centres undefined),inactive,–
CC(=O)c1ccc(N2CCN(c3ccc(S(=O)(=O)NCCCN(C)C)cc3[N+](=O)[O-])CC2)cc1,inactive,–
C=CCn1c(SCCN2CCCCC2)nc2c1c(=O)[nH]c(=O)n2C,inactive,–
CCCN(C(=O)COC(=O)C12CCC(=O)N1c1ccccc1S2)c1c(N)n(Cc2ccccc2)c(=O)[nH]c1=O (centres undefined),inactive,–
Cc1cc(C(=O)CN2C(=O)C(=O)N(CC(C)C)C2=O)c(C)n1-c1ccccc1F,inactive,–
C/C(=N\NC(=O)COc1ccc(C)cc1C(C)C)c1ccc(-n2ccnc2)cc1,inactive,–
COc1cc(/C=C2\C(=O)ON=C2c2ccccc2)cc(Cl)c1O,inactive,–
CN(CC(=O)Nc1ccc(F)cc1)C(=O)COC(=O)C1CCN(c2ccc(C(F)(F)F)cn2)CC1,–,36.3% (active)
CCCN(CCC)CCCNC(=O)c1cc2c(=O)n(C)c3ccccc3c2n1C,inactive,–
COc1ccccc1CC(=O)N1CCN(S(=O)(=O)c2ccccc2)CC1,inactive,–
O=C(COc1ccccc1)NC1CCCCCCC1,inactive,–
O=C(CC1C(=O)NCCN1C(=O)Nc1ccccc1)Nc1cc(Cl)cc(Cl)c1 (centres undefined),inactive,–
COc1ccc(NS(=O)(=O)c2cccc(C(=O)N3CCN(Cc4cc(OC)ccc4OC)CC3)c2)cc1,inactive,–
Cc1ccc(C(=O)c2no[n+]([O-])c2C(=O)c2ccc(C)cc2)cc1,inactive,–
O=C(NC1CCCC1)c1cc2ccccc2o1,inactive,–
COc1ccc(-n2cc(CNCc3cccnc3)c(-c3cccc(F)c3)n2)cc1,inactive,–
CN1CCCN(Cc2cccc3ccccc23)CC1,inactive,–
